Measurements from ChEMBL document CHEMBL3745692, “Novel iodoacetamido benzoheterocyclic derivatives with potent antileukemic activity are inhibitors of STAT5 phosphorylation” (Eur J Med Chem, 2016).

What was measured:
K562 [1] = assay: Cell cycle arrest in human K562 cells assessed as accumulation at G2M-phase at 0.75 uM for 24 hrs by propidium iodide staining based flow cytometry (reference value: 12.89%); type: functional
In short: (§1)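 K562 cells were exposed to compound for 24 h. They were then washed in ice-cold PBS and resuspended at 1×10^6/mL in a hypotonic solution of propidium iodide 50 µg/mL in 0.1% sodium citrate with 0.03% NP-40. After 30 min, DNA content was read by flow cytometry as single-parameter histograms and cell cycle phase distribution (%) was modelled.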

K562 [2] = assay: Cell cycle arrest in human K562 cells assessed as accumulation at S-phase at 0.75 uM for 24 hrs by propidium iodide staining based flow cytometry (reference value: 47.84%); type: functional; in short: as §1
K562 [3] = assay: Antiproliferative activity against human K562 cells after 48 hrs by trypan blue dye exclusion assay; type: functional, cell-based; conditions: K562, 48 h
[4] = molecular target: T1, Signal transducer and activator of transcription 5A (Homo sapiens) (UniProt P42229); assay: Inhibition of STAT5 phosphorylation in human K562 cells at 0.75 uM after 24 hrs by flow cytometry (reference value: 315.56); type: cell-based
T1 sequence (whole entry): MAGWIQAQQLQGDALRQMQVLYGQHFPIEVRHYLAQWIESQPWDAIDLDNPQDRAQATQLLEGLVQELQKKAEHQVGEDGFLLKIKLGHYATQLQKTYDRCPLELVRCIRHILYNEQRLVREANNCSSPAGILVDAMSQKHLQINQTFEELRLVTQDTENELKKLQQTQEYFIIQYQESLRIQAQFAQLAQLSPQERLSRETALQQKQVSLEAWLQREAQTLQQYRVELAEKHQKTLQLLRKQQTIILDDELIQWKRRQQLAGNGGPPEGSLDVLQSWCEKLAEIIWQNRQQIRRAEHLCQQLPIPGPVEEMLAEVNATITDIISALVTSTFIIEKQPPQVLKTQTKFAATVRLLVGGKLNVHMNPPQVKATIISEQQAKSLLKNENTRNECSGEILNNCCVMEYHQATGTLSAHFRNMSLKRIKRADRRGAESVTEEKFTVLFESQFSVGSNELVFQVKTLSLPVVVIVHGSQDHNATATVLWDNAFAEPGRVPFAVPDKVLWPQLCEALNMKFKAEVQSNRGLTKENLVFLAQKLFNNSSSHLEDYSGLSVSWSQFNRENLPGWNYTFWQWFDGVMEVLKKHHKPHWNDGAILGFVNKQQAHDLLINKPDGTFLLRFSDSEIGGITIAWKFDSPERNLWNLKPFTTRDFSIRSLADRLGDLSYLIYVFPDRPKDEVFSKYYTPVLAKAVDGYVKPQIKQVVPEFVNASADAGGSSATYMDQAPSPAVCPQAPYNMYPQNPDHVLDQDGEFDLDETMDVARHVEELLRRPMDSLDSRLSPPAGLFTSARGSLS
In short: (§2)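 After 24 h exposure, about 1×10^6 K562 cells were PBS-washed and fixed/permeabilised for 20 min at 4 °C. They were then stained for 30 min at 4 °C with PE-conjugated anti-pSTAT5 monoclonal antibody, with an isotype antibody as control. Median fluorescence was read by flow cytometry and compared with untreated cells stained for pSTAT5.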

K562 [5] = assay: Induction of apoptosis in human K562 cells after 48 hrs by annexinV and propidium iodide staining based flow cytometry; type: functional, cell-based; conditions: K562, 48 h
In short: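 After 48 h drug exposure, 1×10^6 cells were washed in PBS and spun at 200×g for 5 min. They were stained with FITC-annexin V plus propidium iodide for 15 min at 20 °C and annexin V-positive cells counted by flow cytometry. Apoptosis was also scored morphologically with acridine orange/ethidium bromide, counting at least 300 cells. AC50 is the concentration inducing apoptosis in 50% of cells; mean ± SE from two to three experiments.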

K562 [6] = assay: Cell cycle arrest in human K562 cells assessed as accumulation at G1 phase at 0.75 uM for 24 hrs by propidium iodide staining based flow cytometry (reference value: 39.27%); type: functional; in short: as §1
K562 [7] = assay: Cell cycle arrest in human K562 cells assessed as accumulation at S-phase at 3 uM for 24 hrs by propidium iodide staining based flow cytometry (reference value: 47.84%); type: functional
In short: (§3)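 K562 cells in RPMI 1640 with 10% FCS, penicillin/streptomycin and L-glutamine, 5% CO2, 37 °C; exposed 24 h. Cells washed in ice-cold PBS, resuspended at 1×10^6/mL in hypotonic solution of propidium iodide 50 µg/mL in 0.1% sodium citrate plus 0.03% nonidet P-40 for 30 min. DNA content read as single-parameter flow cytometry histograms; phase distribution modelled.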

K562 [8] = assay: Cell cycle arrest in human K562 cells assessed as accumulation at G1 phase at 3 uM for 24 hrs by propidium iodide staining based flow cytometry (reference value: 39.27%); type: functional; in short: as §3
[9] = molecular target: T1, Signal transducer and activator of transcription 5A (Homo sapiens); assay: Inhibition of STAT5 phosphorylation in human K562 cells at 3 uM after 24 hrs by flow cytometry (reference value: 315.56); type: cell-based; in short: as §2
K562 [10] = assay: Cell cycle arrest in human K562 cells assessed as accumulation at G2M-phase at 3 uM for 24 hrs by propidium iodide staining based flow cytometry (reference value: 12.89%); type: functional; in short: as §3
[11] = molecular target: T1, Signal transducer and activator of transcription 5A (Homo sapiens); assay: Inhibition of STAT5 phosphorylation in human K562 cells at 2 uM after 24 hrs by flow cytometry (reference value: 315.56); type: cell-based; in short: as §2
K562 [12] = assay: Cell cycle arrest in human K562 cells assessed as accumulation at S-phase at 2 uM for 24 hrs by propidium iodide staining based flow cytometry (reference value: 47.84%); type: functional; in short: as §1
K562 [13] = assay: Cell cycle arrest in human K562 cells assessed as accumulation at G1 phase at 2 uM for 24 hrs by propidium iodide staining based flow cytometry (reference value: 39.27%); type: functional; in short: as §1
K562 [14] = assay: Cell cycle arrest in human K562 cells assessed as accumulation at G2M-phase at 2 uM for 24 hrs by propidium iodide staining based flow cytometry (reference value: 12.89%); type: functional; in short: as §1
[15] = molecular target: T1, Signal transducer and activator of transcription 5A (Homo sapiens); assay: Inhibition of STAT5 phosphorylation in human K562 cells at 2 uM after 24 hrs by flow cytometry relative to control; type: cell-based
In short: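 K562 cells were exposed for 24 h. About 1×10^6 cells were fixed and permeabilized for 20 min at 4 °C, then stained for 30 min at 4 °C with PE-conjugated anti-pSTAT5 monoclonal antibody; an isotype IgG1 antibody served as the background control. Median fluorescence was read by flow cytometry and compared with untreated cells stained for pSTAT5.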

Tubulin = Tubulin (Bos taurus, UniProt Q6B856+Q862L2+Q862F3); assay: Inhibition of bovine brain tubulin polymerization by spectrophotometry
In short: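 Bovine brain tubulin (10 µM) was pre-incubated with varying compound concentrations in glutamate buffer at 30 °C, then cooled to 0 °C. GTP was added ([…] final) and the mixture warmed to 30 °C. Assembly was followed by turbidity at 350 nm.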

Bos taurus = species: Bos taurus; assay: Inhibition of [3H]colchicine binding to bovine tubulin at 5 uM by DEAE-cellulose filter method
In short: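 Reaction mixtures contained 1 µM tubulin, 5 µM [3H]colchicine and 5 µM test compound. Result is given as % inhibition of colchicine binding ± SD.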

[16] = molecular target: T1, Signal transducer and activator of transcription 5A (Homo sapiens); assay: Inhibition of STAT5 phosphorylation in human K562 cells at 3 uM after 24 hrs by flow cytometry relative to control; type: cell-based; in short: as §2

Structure (SMILES): COc1cc(C(=O)c2cc3cc(NC(=O)CI)cc(OC)c3o2)cc(OC)c1OC
- Activity (K562 [1]): 8.02%
- Activity (K562 [2]): 57.32%
- IC50 (K562 [3]): 400 nM
- Flu intensity [4]: 316
- AC50 (K562 [5]): 2200 nM
- Activity (K562 [6]): 34.66%

Structure (SMILES): COc1cc(C(=O)c2oc3ccc(NC(=O)CI)cc3c2C)cc(OC)c1OC
- IC50 (K562 [3]): 18000 nM
- AC50 (K562 [5]): 26800 nM

Structure (SMILES): COc1cc(C(=O)c2cc3ccc(NC(=O)CI)cc3o2)cc(OC)c1OC
- Activity (K562 [7]): 51.3%
- Activity (K562 [8]): 37.06%
- Flu intensity [9]: 289
- IC50 (K562 [3]): 600 nM
- Activity (K562 [10]): 11.1%
- AC50 (K562 [5]): 2900 nM

Structure (SMILES): COc1cc(C(=O)c2c(NC(=O)CI)c3ccccc3n2C)cc(OC)c1OC
- IC50 (K562 [3]): 4300 nM
- AC50 (K562 [5]): 8200 nM

Structure (SMILES): COc1cc(C(=O)c2oc3c(OC)cccc3c2NC(=O)CI)cc(OC)c1OC
- IC50 (K562 [3]): 14000 nM
- AC50 (K562 [5]): 24000 nM

Structure (SMILES): COc1ccc(C(=O)c2oc3ccccc3c2NC(=O)CI)cc1
- IC50 (K562 [3]): 2900 nM
- AC50 (K562 [5]): 6800 nM

Structure (SMILES): COc1cc(C(=O)c2cc3c(NC(=O)CI)cccc3o2)cc(OC)c1OC
- Flu intensity [11]: 272
- Activity (K562 [12]): 53.09%
- Activity (K562 [13]): 33.67%
- IC50 (K562 [3]): 800 nM
- Activity (K562 [14]): 16.24%
- AC50 (K562 [5]): 4500 nM

Structure (SMILES): COc1cc(C(=O)c2cc3cc(NC(=O)CI)ccc3o2)cc(OC)c1OC
- Flu intensity [11]: 255
- Activity (K562 [12]): 53.52%
- Activity (K562 [13]): 39.48%
- IC50 (K562 [3]): 600 nM
- Activity (K562 [14]): 7%
- AC50 (K562 [5]): 2900 nM
- inhibition [15]: 19%

Structure (SMILES): Cc1ccc(NC(=O)c2ccc(CN3CCN(C)CC3)cc2)cc1Nc1nccc(-c2cccnc2)n1 [IMATINIB]
- AC50 (K562 [5]): 680 nM

Structure (SMILES): COc1cc(C(=O)c2sc3ccccc3c2NC(=O)CI)cc(OC)c1OC
- IC50 (K562 [3]): 18000 nM
- AC50 (K562 [5]): 28000 nM

Structure (SMILES): COc1cc2oc(C(=O)c3cc(OC)c(OC)c(OC)c3)cc2cc1NC(=O)CI
- Flu intensity [11]: 225
- Activity (K562 [12]): 52.26%
- Activity (K562 [13]): 43.33%
- IC50 (K562 [3]): 400 nM
- Activity (K562 [14]): 4.41%
- AC50 (K562 [5]): 2000 nM
- inhibition [15]: 29%

Structure (SMILES): COc1cc(C(=O)c2cc3cc(NC(=O)CI)cc(OC)c3s2)cc(OC)c1OC
- Flu intensity [11]: 201
- Activity (K562 [12]): 33.7%
- Activity (K562 [13]): 19.94%
- IC50 (K562 [3]): 780 nM
- Activity (K562 [14]): 45.36%
- AC50 (K562 [5]): 3700 nM

Structure (SMILES): COc1cc(C(=O)c2cc3cccc(NC(=O)CI)c3o2)cc(OC)c1OC
- IC50 (K562 [3]): > 50000 nM
- AC50 (K562 [5]): > 50000 nM

Structure (SMILES): COc1ccc2c(NC(=O)CI)c(C(=O)c3cc(OC)c(OC)c(OC)c3)oc2c1
- IC50 (Tubulin): 1800 nM
- IC50 (K562 [3]): 120 nM
- AC50 (K562 [5]): 450 nM
- inhibition (Bos taurus): 54%

Structure (SMILES): COc1ccc(C(=O)c2oc3ccccc3c2NC(=O)CI)cc1OC
- IC50 (K562 [3]): 22000 nM
- AC50 (K562 [5]): 48000 nM

Structure (SMILES): COc1ccc2oc(C(=O)c3cc(OC)c(OC)c(OC)c3)c(NC(=O)CI)c2c1
- IC50 (K562 [3]): 3200 nM
- AC50 (K562 [5]): 7800 nM

Structure (SMILES): COc1cc(C(=O)c2cc3cc(NC(=O)CI)ccc3s2)cc(OC)c1OC
- Flu intensity [11]: 279
- Activity (K562 [12]): 54.92%
- Activity (K562 [13]): 32.96%
- IC50 (K562 [3]): 800 nM
- Activity (K562 [14]): 12.12%
- AC50 (K562 [5]): 4200 nM

Structure (SMILES): COc1cc(C(=O)c2oc3ccccc3c2NC(=O)CI)cc(OC)c1OC
- Activity (K562 [7]): 20.98%
- Activity (K562 [8]): 75.37%
- IC50 (Tubulin): > 20000 nM
- Flu intensity [9]: 98.3
- IC50 (K562 [3]): 900 nM
- Activity (K562 [10]): 3.65%
- AC50 (K562 [5]): 6500 nM

Structure (SMILES): COc1cc(C(=O)c2sc3cc(C)ccc3c2NC(=O)CI)cc(OC)c1OC
- Activity (K562 [7]): 27.66%
- Activity (K562 [8]): 41.47%
- Flu intensity [9]: 200
- IC50 (K562 [3]): 1000 nM
- Activity (K562 [10]): 30.87%
- AC50 (K562 [5]): 4700 nM

Structure (SMILES): COc1cc(C(=O)c2c(NC(=O)CI)c3cccc(OC)c3n2C)cc(OC)c1OC
- Flu intensity [11]: 58.2
- Activity (K562 [12]): 19.55%
- IC50 (Tubulin): 2000 nM
- Activity (K562 [13]): 77.64%
- IC50 (K562 [3]): 800 nM
- Activity (K562 [14]): 2.81%
- AC50 (K562 [5]): 4600 nM
- inhibition (Bos taurus): 38%

Structure (SMILES): COc1cc(C(=O)c2[nH]c3ccccc3c2NC(=O)CI)cc(OC)c1OC
- inhibition [16]: 30%
- Activity (K562 [7]): 57.79%
- Activity (K562 [8]): 31.82%
- Flu intensity [9]: 222
- IC50 (K562 [3]): 500 nM
- Activity (K562 [10]): 9.39%
- AC50 (K562 [5]): 2400 nM
